Measured values reported in ChEMBL document CHEMBL1135935, “Halogenated diazirines as photolabel mimics of the inhaled haloalkane anesthetics” (J Med Chem, 2002).

Assays:
[1] = Dissociation constant for a single binding site
How it was run: (§1)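 Bovine serum albumin (10 mg/mL) was pre-equilibrated with ~5 mCi tritiated water in 1 M GdnCl, 0.1 M NaH2PO4 pH 8.5 for ≥18 h at room temperature. Exchange-out ran with compound present. Aliquots were taken at timed intervals over ≥6 h, precipitated in ice-cold 10% TCA, filtered, and counted by scintillation. PFR came from the last 3–5 shared hydrogens. KD was derived from PFr = 1 + ([compound]/KD)^n.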

[2] = biological target: Albumin (Homo sapiens, UniProt P02768); test: Inhibitory concentration bound to tryptophan containing region of Serum albumin in fluorescence quenching
Chain of Albumin (P02768 whole entry): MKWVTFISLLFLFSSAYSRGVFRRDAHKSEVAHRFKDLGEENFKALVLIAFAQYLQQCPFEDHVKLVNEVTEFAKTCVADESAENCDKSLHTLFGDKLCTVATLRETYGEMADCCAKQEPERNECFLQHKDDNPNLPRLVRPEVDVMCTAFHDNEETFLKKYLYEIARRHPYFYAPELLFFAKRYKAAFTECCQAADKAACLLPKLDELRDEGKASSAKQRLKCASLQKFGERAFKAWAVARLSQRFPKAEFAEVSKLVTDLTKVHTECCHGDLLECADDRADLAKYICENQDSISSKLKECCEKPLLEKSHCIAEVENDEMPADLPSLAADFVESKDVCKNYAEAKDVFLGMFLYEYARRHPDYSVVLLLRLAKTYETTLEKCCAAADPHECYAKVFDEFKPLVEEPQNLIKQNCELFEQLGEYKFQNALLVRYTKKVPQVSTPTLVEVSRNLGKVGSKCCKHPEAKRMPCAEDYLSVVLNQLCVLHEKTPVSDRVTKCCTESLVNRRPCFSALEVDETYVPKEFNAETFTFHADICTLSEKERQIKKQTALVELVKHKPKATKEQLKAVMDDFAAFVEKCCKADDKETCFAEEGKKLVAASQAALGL
How it was run: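 Increasing compound concentrations were added from stock buffer solutions to ~2 µM human serum albumin, which has a single Trp-214. The cuvette was kept air-free. Excitation was 295 nm with emission scanning at room temperature. Fluorescence maxima were corrected for inner-filter effects, and EC50 and Hill slope were derived.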

[3] = (§2) Effective concentration to potentiate GABA responses; type: functional
How it was run: (§3)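 Stage V–VI Xenopus oocytes were defolliculated with collagenase and injected with 1–2 ng of each subunit cRNA in a 1:1 ratio. They were kept in ND96 with 50 µg/mL gentamicin at 18 °C for 3–5 days. Voltage-clamp recording was done under continuous ND96 superfusion (pH 7.5).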

[4] = Effective concentration for rapid onset of reversible immobility (tadpole) at about 0.1 mM; type: functional, frog
How it was run: (§4)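 Tadpoles were exposed to compound in pond water and scored for loss of righting reflex over 5 min. They were then moved to fresh pond water and watched for recovery, intermittently for 3 h. EC50 values are estimates within 2-fold.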

[5] = Effective concentration for tadpole immobility (less potent); type: functional, frog; how it was run: as §4
[6] = as §2; type: functional; how it was run: as §3; remark: listed apart in the source
[7] = Effective concentration for tadpole immobility after 5 min (slow recovery); type: functional, frog; conditions: Amphibia, read-out: ED50 (the source's name); how it was run: as §4
[8] = Dissociation constant for a single binding site at 5 mM concentration; how it was run: as §1

| SMILES | Kd [1] [µM] | IC50 [2] [µM] | EC50 [3] [µM] | EC50 [4] [µM] | EC50 [5] [µM] | ED50 [6] [µM] | EC50 [7] [µM] | Kd [8] [µM] |
| --- | --- | --- | --- | --- | --- | --- | --- | --- |
| FC(F)(F)C1(Br)N=N1 | 5600 | 400 |  |  |  |  |  |  |
| FC(F)(C(Cl)Br)C1N=N1 (configuration not stated) | 200 | 800 | 50 | 100 |  |  |  |  |
| FC(Cl)C(F)(F)C1(F)N=N1 (configuration not stated) | 4800 | 2200 |  |  | 2500 |  |  |  |
| FC(F)(F)C(Cl)Br (configuration not stated) [HALOTHANE] | 900 | 2900 |  |  |  |  |  |  |
| FC(Cl)C(F)(F)C1(Br)N=N1 (configuration not stated) | 600 | 700 |  |  |  | 80 | 300 |  |
| [N-]=[N+]=CC(F)(F)F |  | 1200 |  |  |  |  |  | 1300 |
